In the library only some 7.2% were active in any assay of this set; here they are far more common.
Ecoli WT expand = E. coli BW25113 growth inhibition, expanded screen | AID 710 | OD600 absorbance | 98,000 tested, 0.15% active | growth inhibition, % at 100 µM;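 active = growth inhibition above about 50% at one test dose, limit read from the data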;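 note: growth measured after 20 h incubation at 37 °C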
tolC growth inh = E. coli tolC mutant growth inhibition; 65,000 tested, 2.2% active; E. coli BW25113 tolC mutant growth, OD615; growth inhibition, % at 10 µM (by protocol); AID 573;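 active = growth inhibition at or above a cutoff equal to the mean over every tested compound plus 3 SD, cut at about 60% in these data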;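 note: growth measured after 20 h incubation at 37 °C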
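test system = E. coli BW25113 ΔtolC::kan bacteria | medium = LB with kanamycin 50 µg/mL | signal = OD at 615 nm | schedule = 37 °C, 20 h exposure | evaluation = % inhibition of E. coli growth | compound dosing = one dose of 10 µM final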
PostGolgi ctrl = yeast control strain growth, post-Golgi counter-screen | efflux-deficient yeast background strain, growth absorbance A615, 16 h | inhibition, % at 10 µM | 98,000 tested, 5% active | AID 738
PostGolgi yeast = growth inhibition of a yeast mutant, post-Golgi transport screen | post-Golgi transport phenotypic cell assay | inhibition, % at 10 µM | 98,000 tested, 0.9% active;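 note: yeast cells grown in 1536-well plates; yeast grown about 18 h at 30C before absorbance read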
PLAP activator = activators of human placental alkaline phosphatase | P05187 | purified PLAP enzyme, luminescent substrate read-out; hits give high values | activation fold at 20 µM | 96,000 tested, 1.2% active; in the data active = activation fold above about 2
Target sequence (P05187 whole entry, looked up): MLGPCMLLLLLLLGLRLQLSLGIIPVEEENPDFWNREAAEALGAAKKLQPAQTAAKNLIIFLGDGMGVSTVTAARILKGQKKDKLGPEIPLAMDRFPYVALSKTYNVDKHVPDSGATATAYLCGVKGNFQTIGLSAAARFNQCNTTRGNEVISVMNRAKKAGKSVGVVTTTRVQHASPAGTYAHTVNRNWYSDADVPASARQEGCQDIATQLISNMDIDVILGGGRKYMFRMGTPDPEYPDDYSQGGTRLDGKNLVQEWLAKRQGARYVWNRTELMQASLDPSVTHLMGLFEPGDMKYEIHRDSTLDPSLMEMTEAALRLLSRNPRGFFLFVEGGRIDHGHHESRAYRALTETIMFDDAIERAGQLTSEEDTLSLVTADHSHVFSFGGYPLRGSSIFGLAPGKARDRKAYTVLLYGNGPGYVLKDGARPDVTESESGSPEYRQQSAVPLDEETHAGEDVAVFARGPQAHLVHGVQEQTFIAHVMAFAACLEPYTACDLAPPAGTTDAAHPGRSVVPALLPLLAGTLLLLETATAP
An asterisk follows results filed as active; nt = no result shown. Cut-off read from the data, not from the text of the source, unless noted: active = inhibition above about 30%; inactive = the rest.

SMILES | Ecoli WT expand | tolC growth inh | PostGolgi ctrl | PostGolgi yeast | PLAP activator
CCOC(=O)C(NS(=O)(=O)c1ccc(Br)cc1)C(C)C (centres undefined) | -1 | 3 | 9 | 9 | 0.9
CCc1nnc(NC(=O)c2c(C)nn(-c3ccccc3)c2Cl)s1 | -6 | nt | 12 | 4 | 1.1
Cc1ccn2c(NCc3ccc4c(c3)OCO4)c(-c3ccc(O)cc3)nc2c1 | -6 | nt | 36* | 0 | 0.9
OCC(O)CN1CCN(c2ccccc2)CC1 (centres undefined) | nt | 10 | nt | nt | nt
O=S(=O)(c1ccc2oc(-c3ccncc3)nc2c1)c1ccc2oc(-c3ccncc3)nc2c1 | nt | 4 | nt | nt | nt
O=C1CC(Nc2ccc(N3CCOCC3)cc2)C(=O)N1Cc1ccccc1 (centres undefined) | nt | -8 | nt | nt | nt
CCOC(=O)c1nn(-c2ccccc2C)c2nc(-c3ccc(Cl)cc3)c(C#N)c(=O)n12 | -13 | nt | 15 | -12 | 1
CCN1CCN(Cc2nc3c(c(=O)n(C)c(=O)n3C)n2Cc2ccccc2Cl)CC1 | 3 | -3 | 31* | 3 | 1.6
CC(C)C(c1nnnn1C1CCCC1)N1c2ccccc2CC1C (centres undefined) | 5 | 74* | -6 | 2 | 1.2
CC(C)Cn1cnc2c(c(-c3ccccc3)c(-c3ccccc3)n2Cc2ccco2)c1=N | 16 | nt | 62* | 83* | 1.7
COc1ccc(Cn2nnnc2C(c2ccccc2)N2CCN(C3CCCC3)CC2)cc1 (centres undefined) | -5 | -2 | 2 | -6 | 2*
COc1cc2nc(CN(C)CC(=O)Nc3ccc(N4CCOCC4)cc3)[nH]c(=O)c2cc1OC | nt | -10 | nt | nt | 2.3*
COC(=O)c1[nH]c2cc(C)ccc2c1NC(=O)CN1CCCc2ccccc21 | -2 | 36 | 16 | 0 | 1.4
Cc1noc(C)c1S(=O)(=O)N(CC(=O)Nc1ccc2c(c1)OCO2)c1ccc(C(C)C)cc1 | -6 | -2 | 2 | -17 | 0.8
Cc1ccc(Nc2nc3ccccc3nc2-n2nc(C)cc2C)cc1 | -24 | nt | -3 | -2 | 0.9
CCOCC(O)CS(=O)(=O)c1ccccn1 (centres undefined) | 3 | -24 | 35* | 7 | 1.1
COC(=O)c1c(NC(=O)C2CC2)sc2c1CCCC2 | 4 | 40 | 35* | -7 | 0.9
CCOc1cc(C2C(C(=O)OCC(C)C)=C(C)N=C3SCCC(=O)N32)ccc1OC(C)=O (centres undefined) | 4 | 8 | 11 | 3 | 0.9
CCOC(=O)/C(=C\c1cccnc1)C(=O)c1cc(C(C)=O)c(Nc2ccccc2)s1 | 0 | nt | 90* | 111* | 1.4
NS(=O)(=O)c1cc2c(cc1Cl)NC=NS2(=O)=O | nt | 21 | nt | nt | nt
Cc1ccc(-c2nc3cnccn3c2Nc2ccc3c(c2)OCO3)cc1 | 0 | nt | 10 | 5 | 1.6
COc1ccc(S(=O)(=O)N(Cc2ccc(OC)c(OC)c2)Cc2ccco2)cc1 | -13 | 42 | 21 | -9 | 1.5
COc1ccc(C(=O)Nc2nc3nc(-c4ccccc4)cc(=O)n3[nH]2)cc1 | -15 | -31 | 5 | -2 | 1.7
CC1(C)Oc2ccc(C(=O)NC3CCCC3)cc2N(CC(=O)NC2CCCCC2)C1=O | 2 | 7 | 0 | -1 | 1.4
Cc1nc(CSc2nnc3scc(-c4ccc(Cl)cc4)n23)cs1 | 5 | 11 | 12 | 5 | 0.9
SMILES | Ecoli WT expand | tolC growth inh | PostGolgi ctrl | PostGolgi yeast | PLAP activator
Cc1ccc(Nc2cc(=O)oc3ccccc23)c(C)c1 | -12 | nt | 44* | 18 | 1
N#CCSc1nc2c(c(=O)n1Cc1ccco1)C1(CCCC1)Cc1ccccc1-2 | nt | -1 | nt | nt | 0.9
CCn1cc(C(=O)OCC(=O)Nc2ccc(S(=O)(=O)N3CCCC3)cc2)c(=O)c2ccc(C)nc21 | 30 | 40 | 0 | 2 | 0.9
COc1cc(C(c2c(C)[nH][nH]c2=O)c2c(C)[nH][nH]c2=O)ccc1OS(=O)(=O)c1ccccc1 | -1 | nt | -1 | 2 | 2.5*
CCCCSc1nnc(-c2cc(Br)ccc2N)c(=O)[nH]1 | 1 | 39 | 36* | 8 | 0.9
O=C1CC(N2CCN(C3CC(=O)N(CCc4ccccc4)C3=O)CC2)C(=O)N1CCc1ccccc1 (centres undefined) | -12 | 1 | 47* | -2 | 1.4
CC(=O)Nc1cccc(Oc2ccc(-c3noc(C)n3)cc2)c1 | 1 | 15 | 28 | 4 | 1.1
Cc1ccc(/C=C(/C#N)C(=O)NC(=O)Oc2ccccc2)cc1 | 7 | nt | 4 | -1 | 1.2
CCn1c(CSc2nc3ccccc3s2)n[nH]c1=S | -3 | nt | 15 | -7 | 1.7
CCN(CC(=O)Nc1ccc2c(c1)CCC2)Cc1nc2ccccc2c(=O)[nH]1 | -2 | 17 | 22 | -1 | 2.6*
Cc1cc(C)c2c(n1)nn1c(N3CCN(Cc4ccccc4)CC3)cc(C)nc21 | nt | 25 | nt | nt | 2.1*
Brc1cccc(-c2nc(-c3ccncc3)no2)c1 | 0 | -1 | 43* | 13 | 0.9
CN(C)c1nc(SCc2ccccc2Cl)nc2c1CCCC2 | -2 | nt | 36* | 59* | 1
